{"source": "ChEMBL document CHEMBL1143425", "about": "“Paradoxical growth effect of caspofungin observed on biofilms and planktonic cells of five different Candida species” (2007)", "key": {"Candida albicans [1]": {"tested_on": "Candida albicans", "test": "Antimicrobial activity against Candida albicans BR-A4 grown as planktonic cell after 48 hrs by XTT reduction assay", "type": "functional", "method_in_brief": "(§1)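 Planktonic broth microdilution followed CLSI M27-A2, with caspofungin dissolved in water. After 48 h, XTT-menadione was added to the wells and plates were kept 1 h at 35°C in the dark. Plates were then centrifuged and supernatant A490 was read. MIC was the lowest concentration giving a 50% decrease in metabolic activity versus drug-free control. Paradoxical growth was defined as ≥20% of control activity above the MIC.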"}, "Candida albicans [2]": {"tested_on": "Candida albicans", "test": "Antimicrobial activity against Candida albicans BR-A7 grown as planktonic cell after 48 hrs by XTT reduction assay", "type": "functional", "method_in_brief": "as §1"}, "Candida parapsilosis [3]": {"tested_on": "Candida parapsilosis", "test": "Antimicrobial activity against Candida parapsilosis BR-A27 grown as planktonic cell after 48 hrs by XTT reduction assay", "type": "functional", "details": "Lodderomyces parapsilosis", "method_in_brief": "as §1"}, "Candida orthopsilosis [4]": {"tested_on": "Candida orthopsilosis", "test": "Antimicrobial activity against Candida orthopsilosis BR-A32 grown as planktonic cell after 48 hrs by XTT reduction assay", "type": "functional", "details": "Lodderomyces orthopsilosis", "method_in_brief": "as §1"}, "Candida orthopsilosis [5]": {"tested_on": "Candida orthopsilosis", "test": "Antimicrobial activity against Candida orthopsilosis BR-A35 grown as planktonic cell after 48 hrs by XTT reduction assay", "type": "functional", "details": "Lodderomyces orthopsilosis", "method_in_brief": "(§2)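 Planktonic cells were tested by CLSI M27-A2 broth microdilution with caspofungin in water, incubated 48 h. XTT-menadione was added to each well, plates were held 1 h at 35°C in the dark and centrifuged, and supernatant absorbance was read at 490 nm. MIC was defined as 50% decrease in metabolic activity versus drug-free control. PG was defined as ≥20% of control activity at concentrations above MIC.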"}, "Candida orthopsilosis [6]": {"tested_on": "Candida orthopsilosis", "test": "Antimicrobial activity against Candida orthopsilosis BR-A39 grown as planktonic cell after 48 hrs by XTT reduction assay", "type": "functional", "details": "Lodderomyces orthopsilosis", "method_in_brief": "as §1"}, "Candida metapsilosis [7]": {"tested_on": "Candida metapsilosis", "test": "Antimicrobial activity against Candida metapsilosis BR-A40 grown as planktonic cell assessed as paradoxical growth after 48 hrs by XTT reduction assay", "type": "functional, organism-based", "method_in_brief": "as §2"}, "Candida tropicalis [8]": {"tested_on": "Candida tropicalis", "test": "Antimicrobial activity against Candida tropicalis BR-A8 grown as planktonic cell assessed as concentration producing paradoxical growth after 48 hrs by XTT reduction assay", "type": "functional", "method_in_brief": "(§3)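 Planktonic broth microdilution followed CLSI M27-A2, with caspofungin dissolved in water. After 48 h, XTT-menadione was added to each well and plates were incubated 1 h at 35°C in the dark. Cells were pelleted by centrifugation and the supernatant was read at 490 nm. MIC was the lowest concentration giving a 50% drop in metabolic activity versus the drug-free control. PG was ≥20% of drug-free activity above the MIC.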"}, "Candida tropicalis [9]": {"tested_on": "Candida tropicalis", "test": "Antimicrobial activity against Candida tropicalis BR-A14 grown as planktonic cell assessed as concentration producing paradoxical growth after 48 hrs by XTT reduction assay", "type": "functional", "method_in_brief": "as §3"}, "Candida tropicalis [10]": {"tested_on": "Candida tropicalis", "test": "Antimicrobial activity against Candida tropicalis BR-A18 grown as planktonic cell assessed as paradoxical growth after 48 hrs by XTT reduction assay", "type": "functional, organism-based", "method_in_brief": "as §3"}, "Candida parapsilosis [11]": {"tested_on": "Candida parapsilosis", "test": "Antimicrobial activity against Candida parapsilosis BR-A29 grown as planktonic cell assessed as concentration producing paradoxical growth after 48 hrs by XTT reduction assay", "type": "functional", "method_in_brief": "as §3"}, "Candida parapsilosis [12]": {"tested_on": "Candida parapsilosis", "test": "Antimicrobial activity against Candida parapsilosis BR-A31 grown as planktonic cell assessed as paradoxical growth after 48 hrs by XTT reduction assay", "type": "functional, organism-based", "method_in_brief": "as §3"}, "Candida orthopsilosis [13]": {"tested_on": "Candida orthopsilosis", "test": "Antimicrobial activity against Candida orthopsilosis BR-A32 grown as planktonic cell assessed as paradoxical growth after 48 hrs by XTT reduction assay", "type": "functional, organism-based", "method_in_brief": "as §2"}, "Candida albicans [14]": {"tested_on": "Candida albicans", "test": "Antimicrobial activity against Candida albicans BR-A2 grown as biofilm after 48 hrs by XTT reduction assay", "type": "functional", "method_in_brief": "(§4)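 Isolates were grown on Sabouraud agar (30°C, 24 h), then overnight in RPMI 1640 with MOPS, pH 7.0, at 35°C with shaking. Cells were washed and set to ~1 × 10^7 cells/ml, attached 1.5 h at 37°C, and grown 24 h. Biofilms were then exposed to caspofungin in 10 twofold dilutions (2–1,024 μg/ml) for 48 h at 35°C with shaking. Read-out was XTT-menadione, 1 h, 35°C, dark, A490, cell-free blank subtracted. MIC was the 50% drop in activity versus drug-free control. Tested in duplicate.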"}, "Candida tropicalis [15]": {"tested_on": "Candida tropicalis", "test": "Antimicrobial activity against Candida tropicalis BR-A24 grown as biofilm after 48 hrs by XTT reduction assay", "type": "functional", "method_in_brief": "as §4"}, "Candida parapsilosis [16]": {"tested_on": "Candida parapsilosis", "test": "Antimicrobial activity against Candida parapsilosis BR-A27 grown as biofilm after 48 hrs by XTT reduction assay", "type": "functional", "details": "Lodderomyces parapsilosis", "method_in_brief": "(§5)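 Clinical isolates were grown overnight (18 h, 35°C, 120 rpm) in RPMI 1640 with MOPS, pH 7.0, then washed and set to ~1 × 10^7 cells/ml. Cells attached for 1.5 h at 37°C, 75 rpm, then biofilms grew 24 h. Caspofungin was given as doubling dilutions of 2–1,024 μg/ml for 48 h at 35°C, 75 rpm. Read-out was XTT-menadione in PBS, 1 h at 35°C in the dark, A490, cell-free blank subtracted. MIC was a 50% drop in activity versus drug-free; PG was >50% of control above MIC. Run in duplicate.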"}, "Candida orthopsilosis [17]": {"tested_on": "Candida orthopsilosis", "test": "Antimicrobial activity against Candida orthopsilosis BR-A32 grown as biofilm after 48 hrs by XTT reduction assay", "type": "functional", "details": "Lodderomyces orthopsilosis", "method_in_brief": "as §4"}, "Candida orthopsilosis [18]": {"tested_on": "Candida orthopsilosis", "test": "Antimicrobial activity against Candida orthopsilosis BR-A35 grown as biofilm after 48 hrs by XTT reduction assay", "type": "functional", "details": "Lodderomyces orthopsilosis", "method_in_brief": "as §4"}, "Candida metapsilosis [19]": {"tested_on": "Candida metapsilosis", "test": "Antimicrobial activity against Candida metapsilosis BR-A41 grown as biofilm after 48 hrs by XTT reduction assay", "type": "functional", "details": "Lodderomyces metapsilosis", "method_in_brief": "(§6)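 Sabouraud-grown cells were shaken overnight (18 h, 120 rpm, 35°C) in RPMI 1640 with MOPS at pH 7.0, then washed and set at ~1 × 10^7 cells/ml. Attachment lasted 1.5 h at 37°C, and growth ran 24 h before challenge. Caspofungin was added in RPMI at 2–1,024 μg/ml (10 doublings) for 48 h at 35°C with shaking. XTT-menadione was read at 490 nm after 1 h at 35°C in the dark, with blank wells subtracted. MIC was taken as 50% reduction versus drug-free wells, and PG as >50% of control above MIC. Assays were run in duplicate.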"}, "Candida parapsilosis [20]": {"tested_on": "Candida parapsilosis", "test": "Antimicrobial activity against Candida parapsilosis BR-A26 grown as biofilm assessed as paradoxical growth after 48 hrs by XTT reduction assay", "type": "functional, organism-based", "method_in_brief": "as §5"}, "Candida orthopsilosis [21]": {"tested_on": "Candida orthopsilosis", "test": "Antimicrobial activity against Candida orthopsilosis BR-A32 grown as biofilm assessed as concentration producing paradoxical growth after 48 hrs by XTT reduction assay", "type": "functional", "method_in_brief": "as §6"}, "Candida orthopsilosis [22]": {"tested_on": "Candida orthopsilosis", "test": "Antimicrobial activity against Candida orthopsilosis BR-A35 grown as biofilm assessed as concentration producing paradoxical growth after 48 hrs by XTT reduction assay", "type": "functional", "method_in_brief": "as §6"}, "Candida orthopsilosis [23]": {"tested_on": "Candida orthopsilosis", "test": "Antimicrobial activity against Candida orthopsilosis BR-A37 grown as biofilm assessed as concentration producing paradoxical growth after 48 hrs by XTT reduction assay", "type": "functional", "method_in_brief": "as §6"}, "Candida orthopsilosis [24]": {"tested_on": "Candida orthopsilosis", "test": "Effect on morphology in Candida orthopsilosis grown as biofilm assessed as inhibition of hyphae and pseudohyphae at 32 ug/ml after 48 hrs", "type": "functional, organism-based", "method_in_brief": "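Biofilms formed in RPMI 1640 wells were exposed to caspofungin for 48 h and compared with drug-free control wells. Wells were examined in the plate under an inverted light microscope at ×200 and photographed.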"}, "Candida tropicalis [25]": {"tested_on": "Candida tropicalis", "test": "Effect on morphology in Candida tropicalis grown as biofilm assessed as inhibition of hyphae and pseudohyphae at 8 ug/ml after 48 hrs", "type": "functional, organism-based", "method_in_brief": "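Overnight RPMI 1640 cultures (MOPS, pH 7.0) were washed and set to about 1 × 10^7 cells/ml, then attached to polystyrene wells for 1.5 h at 37°C at 75 rpm. After 24 h biofilm growth, wells were washed and given doubling caspofungin dilutions (2–1,024 μg/ml in RPMI) for 48 h at 35°C at 75 rpm. Biofilms were viewed in situ by inverted light microscopy at ×200 alongside drug-free wells.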"}}, "note": "The source made the active and inactive calls.", "data": [{"smiles": "CC[C@H](C)C[C@H](C)CCCCCCCCC(=O)N[C@H]1C[C@@H](O)[C@@H](NCCN)NC(=O)[C@@H]2[C@@H](O)CCN2C(=O)[C@H]([C@H](O)CCN)NC(=O)[C@H]([C@H](O)[C@@H](O)c2ccc(O)cc2)NC(=O)[C@@H]2C[C@@H](O)CN2C(=O)[C@H]([C@@H](C)O)NC1=O", "note": "[CASPOFUNGIN]", "values": [{"measurement": "MIC", "setting": "Candida albicans [1]", "value": 0.5, "unit": "µg/mL"}, {"measurement": "MIC", "setting": "Candida albicans [2]", "value": 0.5, "unit": "µg/mL"}, {"measurement": "MIC", "setting": "Candida parapsilosis [3]", "value": 2, "unit": "µg/mL"}, {"measurement": "MIC", "setting": "Candida orthopsilosis [4]", "value": 2, "unit": "µg/mL"}, {"measurement": "MIC", "setting": "Candida orthopsilosis [5]", "value": 1, "unit": "µg/mL"}, {"measurement": "MIC", "setting": "Candida orthopsilosis [6]", "value": 2, "unit": "µg/mL"}, {"measurement": "Activity", "setting": "Candida metapsilosis [7]", "value": "inactive"}, {"measurement": "Activity", "setting": "Candida tropicalis [8]", "value": 8, "unit": "µg/mL"}, {"measurement": "Activity", "setting": "Candida tropicalis [9]", "value": 8, "unit": "µg/mL"}, {"measurement": "Activity", "setting": "Candida tropicalis [10]", "value": "Active"}, {"measurement": "Activity", "setting": "Candida parapsilosis [11]", "value": 32, "unit": "µg/mL"}, {"measurement": "Activity", "setting": "Candida parapsilosis [12]", "value": "inactive"}, {"measurement": "Activity", "setting": "Candida orthopsilosis [13]", "value": "inactive"}, {"measurement": "MIC", "setting": "Candida albicans [14]", "value": 2, "unit": "µg/mL"}, {"measurement": "MIC", "setting": "Candida tropicalis [15]", "value": 2, "unit": "µg/mL"}, {"measurement": "MIC", "setting": "Candida parapsilosis [16]", "value": 256, "unit": "µg/mL"}, {"measurement": "MIC", "setting": "Candida orthopsilosis [17]", "value": 2, "unit": "µg/mL"}, {"measurement": "MIC", "setting": "Candida orthopsilosis [18]", "value": 2, "unit": "µg/mL"}, {"measurement": "MIC", "setting": "Candida metapsilosis [19]", "value": 2, "unit": "µg/mL"}, {"measurement": "Activity", "setting": "Candida parapsilosis [20]", "value": "Active"}, {"measurement": "Activity", "setting": "Candida orthopsilosis [21]", "value": 32, "unit": "µg/mL"}, {"measurement": "Activity", "setting": "Candida orthopsilosis [22]", "value": 16, "unit": "µg/mL"}, {"measurement": "Activity", "setting": "Candida orthopsilosis [23]", "value": 32, "unit": "µg/mL"}, {"measurement": "Activity", "setting": "Candida orthopsilosis [24]", "value": "Active"}, {"measurement": "Activity", "setting": "Candida tropicalis [25]", "value": "Active"}]}]}
